Measured values reported in article PMC5224916 (Journal of controlled release : official journal of the …, 2016).

Assays:
[1] = system: Caco2, MCF7, and MDA-MB-231 cells; test: In vitro cellular uptake assays; type: cell-based, human; details: 2 h incubation
In short: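 Caco2, MCF7 and MDA-MB-231 cells were incubated 2 h with free DiD or DiD-loaded plain or Fc-targeted nanoparticles, then fixed in 4% formalin in PBS. Membranes were labelled with a lipophilic dye and nuclei counterstained with DAPI; cells were examined by fluorescence microscopy. For competition, cells were pretreated 30 min with IgG Fc fragments.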

[2] = system: intestinal epithelium (duodenum villi); test: In vivo intestinal uptake of nanoparticles; design: species or system CD-1 mice and nude mice; details: 0.5 mg/kg oral gavage, 2 h, CD-1 and nude mice
[3] = Plasma pharmacokinetics after oral administration; type: in vivo; details: 160 mg/kg oral, female CD-1 mice
In short: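 Female CD-1 mice were randomised into three groups and given a single oral dose of 160 mg/kg: free compound in PEG400:ethanol:saline (57.1:14.3:28.6), plain nanoparticles or Fc-targeted nanoparticles.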

[4] = system: MDA-MB-231 orthotopic tumors; test: MDA-MB-231 orthotopic tumor model, in vivo efficacy; design: species or system nude mice; details: 160 mg/kg/day oral
In short: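 Female athymic nu/nu mice, 4–6 weeks, received 1×10⁶ MDA-MB-231 cells in the second thoracic mammary fat pad under anaesthesia. After 2 weeks, mice were split into groups of 10. Dosing was by oral gavage, 5 days/week for 24 days: free compound in PEG400:ethanol:saline (57.1:14.3:28.6) or nanoparticles at 160 mg/kg/day, Fc-targeted form at 80 or 160 mg/kg/day; controls got vehicle. Mice with lung metastasis were counted at the end.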

MCF7 cells = test: Cell cycle distribution assay; type: cell-based, human; details: MCF7, 24 h, tested 0, 20, 50, 100 ng/mL
Caco2 cell monolayers = test: Caco2 cell monolayer permeability assay; type: in vitro ADME, human; details: apical to basolateral, 5 µg/mL, 120 min, 37°C, HPLC
In short: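 Caco2 cells grown on polycarbonate Transwell inserts, with monolayer integrity followed by TEER. Free or nanoparticle-formulated test compound (5 µg/mL) added apically; apical-to-basolateral transport tracked over 120 min by HPLC. Papp = (∂Q/∂t)/(A×C₀). For competition, cells were pretreated 30 min with IgG Fc fragments; transported Fc was quantified by human IgG Fc ELISA. Means ± SEM, at least three independent experiments.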

MDA-MB-231 cells = test: Cell cycle distribution assay; type: cell-based, human; details: MDA-MB-231, 24 h, tested 0, 20, 50, 100 ng/mL
MDM2 = MDM2 (Homo sapiens, UniProt Q00987); test: Western blotting of MDM2, p53 and p21 in breast cancer cells; type: cell-based; details: 20 ng/mL, 24 h, MCF7 and MDA-MB-231 cells
Sequence of MDM2 (Q00987 whole entry): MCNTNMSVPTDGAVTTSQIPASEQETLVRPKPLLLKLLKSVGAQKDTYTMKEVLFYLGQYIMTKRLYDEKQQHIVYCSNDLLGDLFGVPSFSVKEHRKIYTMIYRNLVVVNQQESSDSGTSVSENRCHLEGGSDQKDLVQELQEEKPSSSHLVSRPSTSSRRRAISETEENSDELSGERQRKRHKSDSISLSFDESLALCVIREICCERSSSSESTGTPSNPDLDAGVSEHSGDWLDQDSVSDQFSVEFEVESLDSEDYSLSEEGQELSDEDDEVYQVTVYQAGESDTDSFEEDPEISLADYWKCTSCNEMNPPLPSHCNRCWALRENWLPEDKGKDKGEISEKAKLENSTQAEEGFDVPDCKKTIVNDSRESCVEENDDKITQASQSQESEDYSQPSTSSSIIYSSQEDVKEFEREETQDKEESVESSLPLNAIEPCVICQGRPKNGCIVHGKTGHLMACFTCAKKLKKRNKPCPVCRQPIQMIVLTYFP

Structure (SMILES)	Cellular uptake of DiD (fluorescence microscopy) [1]	DiD fluorescence in the villi of the duodenum [2]	Cmax (peak plasma concentration of SP141) [3]	Inhibition of MDA-MB-231 tumor growth ([4]; 5 days/week, Day 24)	Incidence of lung metastasis (mice with metastatic lesions in the lungs) ([4]; 24 days, 10 mice/group)	Concentration at which G2/M phase cell cycle arrest starts to be induced (MCF7 cells)	Apparent permeability coefficient (Papp) (Caco2 cell monolayers)	Concentration at which G2/M phase cell cycle arrest starts to be induced (MDA-MB-231 cells)	Effect on MDM2, p53 and p21 expression (MDM2)
CCCCCCCCCCCCCCCCCCN1C(=CC=CC=CC2=[N+](CCCCCCCCCCCCCCCCCC)c3ccccc3C2(C)C)C(C)(C)c2ccccc21.[O-][Cl+3]([O-])([O-])[O-] [DiD, 1,1'-dioctadecyl-3,3,3',3'-tetramethylindodicarbocyanine perchlorate]	unable to diffuse into the cells	not observed	–	–	–	–	–	–	–
COc1ccc2[nH]c3c(-c4cccc5ccccc45)nccc3c2c1 [SP141]	–	–	4300 ng/mL	51%	4/10	100 ng/mL	70 ×10⁻⁶ cm/s	100 ng/mL	did not show significant effects
